Results collected from several papers.
Protocols differ between the studies behind these lines.
Target: Aurora kinase C (AURKC, Homo sapiens, UniProt Q9UQB9)
One construct used (Q9UQB9 1-309): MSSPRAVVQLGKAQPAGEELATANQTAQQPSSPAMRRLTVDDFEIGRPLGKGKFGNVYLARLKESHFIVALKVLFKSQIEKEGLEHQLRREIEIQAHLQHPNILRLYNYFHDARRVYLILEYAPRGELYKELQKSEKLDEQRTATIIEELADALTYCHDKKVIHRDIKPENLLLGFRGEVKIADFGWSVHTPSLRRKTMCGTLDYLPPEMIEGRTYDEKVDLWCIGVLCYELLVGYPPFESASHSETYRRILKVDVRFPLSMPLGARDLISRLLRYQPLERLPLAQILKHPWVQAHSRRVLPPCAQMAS

SMILES | test | setting | measurement | value
Nc1ncc(-c2nc(N3CCOCC3)nc(N3CCOCC3)n2)c(C(F)F)n1 | binding, competition with immobilised ligand | 10 µM | remaining binding | 91%
O=c1[nH]c2ccccc2n1C1CCN(Cc2ccc(-c3[nH]c4cc5ncnc5cc4nc3-c3ccccc3)cc2)CC1 | cell-free assay | 0.5 µM | remaining signal | 96%
Cn1cncc1[C@](O)(COc1ccc(C#N)cc1-c1ccc(OC(F)(F)F)cc1)c1ccc(C#N)cc1 | cell-free assay, competition with immobilised ligand | 1 µM | remaining binding | 100%
COc1ncccc1-c1cnn2ccc(N3CCN(C(=O)OC(C)C)CC3)nc12 | binding, competition with immobilised ligand | 1 µM | remaining binding | 56%
Cn1cc(-c2cc(F)cc(N3CCn4c(cc5c4CCCC5)C3=O)c2CO)cc(Nc2ccc(N3CCN(C4COC4)CC3)cn2)c1=O | enzyme activity, inhibitor | 0.1 µM | inhibition | 5%
CC(C)(C)c1cc(C=C(C#N)C#N)cc(Br)c1O | enzyme activity, inhibitor | 0.5 µM | remaining activity | 87.6%
N#CC1(c2ccccn2)CCN(Cc2cc(C(=O)O)c(=O)n3ccccc23)CC1 | cell-free assay, competition with immobilised ligand | 1 µM | remaining binding | 94%
COc1cc(Nc2ncc(F)c(Nc3ccc4c(n3)NC(=O)C(C)(C)O4)n2)cc(OC)c1OC | binding, competition with immobilised ligand | 10 µM | inhibition | 95%
Cn1cc(-c2cccc(N3CCc4c(sc5c4CC(C)(C)C5)C3=O)c2CO)cc(Nc2ccncn2)c1=O | enzyme activity, inhibitor | 1 µM | inhibition | 5%
C#Cc1n[nH]c2c(-c3cn(C(C)c4ccccn4)c(=O)[nH]c3=O)cc(F)cc12 (stereo not shown) | enzyme activity, inhibitor | 1 µM | inhibition | 1.7%
